Data reported in ChEMBL document CHEMBL3286382, “Synthesis and biological evaluation of imidazo[1,2-a]pyrimidines and imidazo[1,2-a]pyridines as new inhibitors of the Wnt/β-catenin signaling” (Eur J Med Chem, 2014).
Calls of active or inactive are those of the source. The rule behind the calls is not given here.

Assays:
HT-29 [1] = assay: Inhibition of Wnt signaling in human HT29 cells assessed as inhibition of beta-catenin-mediated Tcf/Lef transcriptional activity after 24 hrs by dual luciferase reporter gene assay relative to control; type: cell-based; conditions: HT-29, 24 h
HT-29 [2] = assay: Antiproliferative activity against human HT-29 cells after 72 hrs by MTT assay; type: functional; conditions: HT-29, 72 h
Method in brief: (§1)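 Cells grown in DMEM with 10% FBS, penicillin G, streptomycin and L-glutamine, seeded 7 x 10^3 per well, left 24 h, then exposed to scalar concentrations in complete medium for 72 h at 37 °C, 5% CO2. Viability read by MTT; IC50 taken as the concentration giving 50% inhibition of proliferation.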

LoVo = assay: Antiproliferative activity against human LoVo cells after 72 hrs by MTT assay; type: functional; method in brief: as §1
HepG2 = assay: Antiproliferative activity against human HepG2 cells after 72 hrs by MTT assay; type: functional; conditions: HepG2, 72 h; method in brief: as §1
A549 = assay: Antiproliferative activity against human A549 cells after 72 hrs by MTT assay; type: functional; conditions: A549, 72 h; method in brief: as §1
Danio rerio [3] = organism: Danio rerio; assay: Toxicity in zebrafish larvae assessed as mortality at 5 to 25 uM treated for 7 days; type: organism-based; conditions: in vivo, 168 h
Method in brief: (§2)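 Wild-type zebrafish larvae raised under standard conditions were exposed to compounds dissolved in E3 medium. The medium containing compound was renewed every day for 7 days. The read-out was survival rate (mortality) at the end of exposure.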

Danio rerio [4] = organism: Danio rerio; assay: Toxicity in zebrafish larvae assessed as mortality at 1 uM treated for 7 days; type: organism-based; conditions: in vivo, 168 h; method in brief: as §2
Danio rerio [5] = organism: Danio rerio; assay: Inhibition of Wnt/beta-catenin signaling in zebrafish larvae assessed as inhibition of Tcf/Lef transcriptional activity measured as thinner intestine at 1 uM after 72 hrs by GFP reporter assay; type: functional, organism-based
Method in brief: (§3)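 TCF/LEF-GFP reporter zebrafish were exposed from 24 hours post-fertilization for 72 h, with compounds dissolved in E3 medium that was renewed daily. GFP in the head and intestine was imaged by fluorescence stereomicroscope at 8X, alongside bright-field images.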

HT-29 [6] = assay: Inhibition of Wnt signaling in human HT29 cells assessed as inhibition of beta-catenin-mediated Tcf/Lef transcriptional activity at 25 uM after 24 hrs by dual luciferase reporter gene assay relative to control; type: cell-based
Method in brief: (§4)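 HT-29 cells (1.4 x 10^4) were co-transfected with 1 µg BAT-LUX, which carries 7 TCF sites and the siamois promoter driving firefly luciferase, plus 1 µg Renilla vector. Cells were then treated at 37 °C for 24 h, with or without the GSK-3β inhibitor LiCl. Dual-Glo readout; values are the mean firefly/Renilla ratio.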

HT-29 [7] = assay: Inhibition of Wnt signaling in human HT29 cells assessed as inhibition of beta-catenin-mediated Tcf/Lef transcriptional activity at 25 uM after 24 hrs by dual luciferase reporter gene assay relative to control in presence of GSK-3beta inhibitor LiCl; type: cell-based; method in brief: as §4
HT-29 [8] = assay: Inhibition of Wnt/beta-catenin signaling in human HT29 cells assessed as […] in axin2 mRNA expression at 25 uM after 24 hrs by quantitative real-time PCR assay; type: cell-based
Method in brief: (§5)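 Total RNA was extracted with TRIzol from HT-29 cells treated for 24 h. Transcripts were measured by real-time RT-PCR with GUS as the reference gene, and expression was expressed relative to untreated cells.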

HT-29 [9] = assay: Inhibition of Wnt signaling in human HT29 cells assessed as beta-catenin dephosphorylation at S33/37/T41 residues at 25 uM after 24 hrs by Western blot analysis; type: cell-based
Method in brief: (§6)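 After 24 h exposure, HT-29 cells were washed in cold PBS, lysed on ice for 30 min and cleared at 15 000 g, 4 °C. 10 µg protein was run on 12% SDS-PAGE and transferred to PVDF. Blots were probed with specific primary antibodies, then peroxidase-labelled secondaries, and developed by ECL. β-actin re-probing served as the loading control.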

HT-29 [10] = assay: Inhibition of Wnt/beta-catenin signaling in human HT29 cells assessed as GSK3-beta dephosphorylation at Ser21/Ser9 residues at 25 uM after 24 hrs by Western blot analysis; type: cell-based; method in brief: as §6
HT-29 [11] = assay: Inhibition of Wnt/beta-catenin signaling in human HT29 cells assessed as decrease in TCF1 protein level at 25 uM after 24 hrs by Western blot analysis; type: cell-based; method in brief: as §6
HT-29 [12] = assay: Inhibition of Wnt/beta-catenin signaling in human HT29 cells assessed as downregulation of cyclin D1 protein expression at 25 uM after 24 hrs by Western blot analysis; type: cell-based; method in brief: as §6
HT-29 [13] = assay: Inhibition of Wnt/beta-catenin signaling in human HT29 cells assessed as increase in p21 protein expression at 25 uM after 24 hrs by Western blot analysis; type: cell-based; method in brief: as §6
HT-29 [14] = assay: Inhibition of Wnt/beta-catenin signaling in human HT29 cells assessed as downregulation of cyclin B1 protein expression at 25 uM after 24 hrs by Western blot analysis; type: cell-based; method in brief: as §6
HT-29 [15] = assay: Inhibition of Wnt/beta-catenin signaling in human HT29 cells assessed as increase in phosphorylated c-myc level at 25 uM after 24 hrs by Western blot analysis; type: cell-based; method in brief: as §6
HT-29 [16] = assay: Inhibition of Wnt/beta-catenin signaling in human HT29 cells assessed as decrease in TCF4 mRNA expression at 25 uM after 24 hrs by quantitative real-time PCR assay; type: cell-based; method in brief: as §5
HT-29 [17] = assay: Inhibition of Wnt/beta-catenin signaling in human HT29 cells assessed as effect on c-myc mRNA expression at 25 uM after 24 hrs by quantitative real-time PCR assay; type: cell-based; method in brief: as §5
HT-29 [18] = assay: Cell cycle arrest in human HT-29 cells assessed as accumulation of cells at G1 phase at 25 uM after 24 hrs by flow cytometry; type: functional, cell-based
Method in brief: (§7)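 Exponentially growing HT-29 cells (1.5 × 10^5) were treated with the compounds for 24 h, then collected and fixed in ice-cold 70% ethanol. Fixed cells were treated with lysis buffer holding RNase A and 0.1% Triton X-100, stained with PI and analysed for DNA content by flow cytometry.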

HT-29 [19] = assay: Cell cycle arrest in human HT-29 cells assessed as reduction of cells in S phase at 25 uM after 24 hrs by flow cytometry; type: functional, cell-based; method in brief: as §7
HT-29 [20] = assay: Cell cycle arrest in human HT-29 cells assessed as reduction of cells in G2/M phase at 25 uM after 24 hrs by flow cytometry; type: functional, cell-based; method in brief: as §7
Danio rerio [21] = organism: Danio rerio; assay: Toxicity in zebrafish larvae assessed as mortality at 25 uM treated for 7 days; type: organism-based; conditions: in vivo, 168 h; method in brief: as §2
Danio rerio [22] = assay: Inhibition of Wnt/beta-catenin signaling in zebrafish larvae assessed as inhibition of Tcf/Lef transcriptional activity measured as pericardial edema at 10 uM after 72 hrs by GFP reporter assay; type: functional, organism-based; method in brief: as §3
Danio rerio [23] = organism: Danio rerio; assay: Inhibition of Wnt/beta-catenin signaling in zebrafish larvae assessed as inhibition of Tcf/Lef transcriptional activity measured as dysmorphic craniofacial features at 10 uM after 72 hrs by GFP reporter assay; type: functional, organism-based; method in brief: as §3
Danio rerio [24] = organism: Danio rerio; assay: Inhibition of Wnt/beta-catenin signaling in zebrafish larvae assessed as inhibition of Tcf/Lef transcriptional activity measured as thinner intestine at 10 uM after 72 hrs by GFP reporter assay; type: functional, organism-based; method in brief: as §3
[25] = Antiproliferative activity against human fibroblasts after 72 hrs by MTT assay; type: cell-based, Fibroblast

With CC(=O)Nc1cc(=O)n(Cc2ccccc2)c(SCc2ccccc2)n1 the IC50 (HT-29 [1]) was 35.6 µM, the GI50 (HT-29 [2]) was 79.3 µM and the GI50 (LoVo) was 56.3 µM. The GI50 (HepG2) was 71.7 µM, the GI50 (A549) was 50.4 µM and the Activity (Danio rerio [3]) was “Toxic”. For the same compound, the Activity (Danio rerio [4]) was “Non-toxic” and the inhibition (Danio rerio [5]) was “Active”.
Cc1ccn2cc(-c3ccc(N(Cc4ccccc4)Cc4ccccc4)cc3)nc2c1 gave an IC50 (HT-29 [1]) of 24.1 µM, a GI50 (HT-29 [2]) of 6.9 µM and a GI50 (LoVo) of 5.7 µM. The GI50 (HepG2) was 18.4 µM, the GI50 (A549) was 17.2 µM and the inhibition (HT-29 [6]) was “Active”. The inhibition (HT-29 [7]) was “Active”, the inhibition (HT-29 [8]) was “Active” and the inhibition (HT-29 [9]) was “Active”. The inhibition (HT-29 [10]) was “inactive”, the inhibition (HT-29 [11]) was “Active” and the inhibition (HT-29 [12]) was “Active”. The inhibition (HT-29 [13]) was “Active”, the inhibition (HT-29 [14]) was “Active” and the inhibition (HT-29 [15]) was “Active”. For the same compound, the inhibition (HT-29 [16]) was “Active”, the inhibition (HT-29 [17]) was “inactive” and the Activity (HT-29 [18]) was “Active”. The Activity (HT-29 [19]) was “Active”, the Activity (HT-29 [20]) was “Active” and the Activity (Danio rerio [21]) was “Toxic”. For the same compound, the inhibition (Danio rerio [22]) was “Active”, the inhibition (Danio rerio [23]) was “Active” and the inhibition (Danio rerio [24]) was “Active”. For the same compound, the GI50 at 72 h [25] was 52.3 µM.
